Measurements taken from ChEMBL document CHEMBL3272077, “11,12-Secoprostaglandins. 2. N-acyl-N-alkyl-7-aminoheptanoic acids” (1977).

Tests used:
Mus musculus [1] = species: Mus musculus; test: Stimulation of prostanoid receptor-mediated cAMP accumulation in Charles River CD-1 mouse ovary at 25 ug/ml after 30 mins relative to control; format: tissue-based; details: Female gonad
Method in brief: (§1)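 Mouse ovaries incubated 1 h at 37 °C with shaking to build an intracellular ATP-14C pool. Then 0.2 ml 0.05 M theophylline in 0.15 M NaCl and test compound in Me2SO were added, followed by 30 min at 37 °C. Stopped with 10% trichloroacetic acid and homogenized. cAMP-14C was isolated from the supernatant ending with paper chromatography. Result is fold increase, treated over untreated ovaries.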

Mus musculus [2] = species: Mus musculus; test: Stimulation of prostanoid receptor-mediated cAMP accumulation in Charles River CD-1 mouse ovary at 10 ug/ml after 30 mins relative to control; format: tissue-based; details: Female gonad; method in brief: as §1
Mus musculus [3] = species: Mus musculus; test: Stimulation of prostanoid receptor-mediated cAMP accumulation in Charles River CD-1 mouse ovary at 100 ug/ml after 30 mins relative to control; format: tissue-based; details: Female gonad; method in brief: as §1
Mus musculus [4] = species: Mus musculus; test: Stimulation of prostanoid receptor-mediated cAMP accumulation in Charles River CD-1 mouse ovary at 1 ug/ml after 30 mins relative to control; format: tissue-based; details: Female gonad; method in brief: as §1
Mus musculus [5] = species: Mus musculus; test: Stimulation of prostanoid receptor-mediated cAMP accumulation in Charles River CD-1 mouse ovary at 0.05 ug/ml after 30 mins relative to control; format: tissue-based; details: Female gonad; method in brief: as §1
Mus musculus [6] = species: Mus musculus; test: Stimulation of prostanoid receptor-mediated cAMP accumulation in Charles River CD-1 mouse ovary at 0.1 ug/ml after 30 mins relative to control; format: tissue-based; details: Female gonad; method in brief: as §1
Canis familiaris = test: Increase in renal blood flow in anesthetized dog at 0.25 mg/kg/min infused into thoracic aorta (reference value: 188 ml/min); format: functional, Canis lupus familiaris

fold change (FC) (Mus musculus [1]) | fold change (FC) (Mus musculus [2]) | fold change (FC) (Mus musculus [3]) | fold change (FC) (Mus musculus [4]) | fold change (FC) (Mus musculus [5]) | fold change (FC) (Mus musculus [6]) | Compound | Activity (Canis familiaris)
7 | 2 | 11 |  |  |  | C=CC(=O)N(CCCCCCCCC)CCCCCCC(=O)O | 
16 | 9 | 17 |  |  |  | CCCCCCCCC(C)N(CCCCCCC(=O)O)C(N)=O (stereo not drawn) | 
16 | 15 | 25 |  |  |  | CCCCCCCCCN(CCCCCCC(=O)O)C(N)=O | 
18 | 4 | 31 |  |  |  | CCCCCC(O)CCCN(C#N)CCCCCCC(=O)O (stereo not drawn) | 
19 | 14 | 26 |  |  |  | CCCCCC(O)/C=C/CN(CCCCCCC(=O)O)C(N)=O (stereo not drawn) | 
14 | 11 | 23 | 2 |  |  | CCCCCC(O)CCCC(CCCCCCC(=O)O)C(C)=O (stereo not drawn) | 
3 |  | 4 |  |  |  | CCCCCCCCC(C)N(CCCCCCC(=O)O)C(C)=O (stereo not drawn) | 
16 | 4 | 26 |  |  |  | CCCCCC(O)CCCN(CCCCCCC(=O)O)C(N)=S (stereo not drawn) | 
 |  |  | 54 | 29 | 25 | CCCCC[C@H](O)/C=C/[C@H]1[C@H](O)CC(=O)[C@@H]1CCCCCCC(=O)O | 
8 | 3 | 22 |  |  |  | CCCCCC(C)(O)CCCN(CCCCCCC(=O)O)C(N)=O (stereo not drawn) | 
26 | 25 |  | 10 |  |  | CCCCC[C@H](O)CC[C@H]1CCC(=O)[C@@H]1CCCCCCC(=O)O | 
17 | 10 | 17 |  |  |  | CCCCCC(O)CCCN(CCCCCCC(=O)O)C(C)=O (stereo not drawn) | 
1 |  | 1 |  |  |  | CCCCCCCCC(c1ccccc1)N(CCCCCCC(=O)O)C(C)=O (stereo not drawn) | 
43 | 23 | 40 | 2 |  |  | CCCCCC(O)CCCN(CCCCCCC(=O)[O-])C(N)=O.[Na+] (stereo not drawn) | 258 mL/min
